≈ marks a conversion by molar mass, not a printed value. Calls of active or inactive are those of the source. The calls are words filed in the database; no cut-off is given here.
Experiments:
[1] = tested on: Streptococcus pyogenes; experiment: Antibacterial activity against Streptococcus pyogenes MGAS 1882 assessed as inhibition of bacterial growth incubated for 18 to 20 hrs by broth microdilution method; assay type: functional; details: time 18-20 hrs
Method in brief: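 Broth microdilution with a 0.5 McFarland inoculum diluted in tryptic soy broth to about 5 × 10^5 CFU/mL. Serial compound dilutions incubated aerobically at 37° C for 18–20 hours. MIC read visually as the lowest concentration with no growth.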

[2] = tested on: Staphylococcus aureus; experiment: Antibacterial activity against methicillin-resistant Staphylococcus aureus NRS123 assessed as inhibition of bacterial growth incubated for 18 to 20 hrs by broth microdilution method; assay type: functional; details: time 18-20 hrs
Method in brief: (§1)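 Broth microdilution per CLSI. Inoculum was set to 0.5 McFarland and diluted in CAMHB to about 5×10^5 CFU/mL. Serial dilutions of agent were incubated aerobically at 37 °C for 18–20 h. MIC was read visually as the lowest concentration with complete growth inhibition.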

[3] = tested on: Staphylococcus aureus; experiment: Downregulation of molybdenum ABC transporter ATP-binding protein expression in Staphylococcus aureus measured after 2 hrs by LC-MS/MS analysis; assay type: functional
Method in brief: (§2)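 S. aureus ATCC 25923 at OD600 0.6 exposed to compound or DMSO control for 2 h at 37°C, normalized to OD600 1.1 and PBS-washed. Cells were pressure-cycling lysed in 100 mM ammonium bicarbonate, and 50 μg protein was acetone-precipitated, reduced and alkylated, then Trypsin/Lys-C digested and C18-desalted. About 1 μg peptides went to LC-MS/MS. Label-free quantitation kept proteins present in all 3 samples, filtered at p <0.05.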

[4] = tested on: Staphylococcus aureus; experiment: Downregulation of EsaA protein expression in Staphylococcus aureus assessed as log2 of fold change in protein level measured after 2 hrs by LC-MS/MS analysis relative to control; assay type: functional
Method in brief: (§3)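 S. aureus ATCC 25923 at OD600 0.6 was treated with compound or DMSO for 2 h at 37 °C, normalised to OD600 1.1, and washed in PBS. Cells were pressure-lysed in 100 mM ammonium bicarbonate, then acetone-precipitated, reduced with DTT, alkylated with iodoacetamide, and digested with trypsin/Lys-C. Peptides were desalted and run on LC-MS/MS. Label-free quantitation used proteins present in all 3 samples, filtered at p<0.05 against DMSO.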

[5] = tested on: Staphylococcus aureus; experiment: Upregulation of thiol reductase thioredoxin expression in Staphylococcus aureus measured after 2 hrs by LC-MS/MS analysis; assay type: functional; method in brief: as §2
[6] = tested on: Staphylococcus aureus; experiment: Downregulation of glycero-phosphodiester phosphodiesterase protein expression in Staphylococcus aureus measured after 2 hrs by LC-MS/MS analysis; assay type: functional; method in brief: as §3
[7] = Toxicity in Balb/c mouse infected with methicillin-resistant Staphylococcus aureus USA300 assessed as necrosis administered topically twice daily 2 days post infection and measured after 5 days post compound treatment by H and E staining based histopathological analysis; details: in vivo, topical_or_ocular, 120 h, time 5 day
Method in brief: (§4)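 MRSA USA300-infected punch wounds in mice, n=5. Topical 2% agent or petroleum jelly vehicle twice daily from day 2 for 5 days. The left wound was formalin-fixed, cut into 4-μm sections and H&E-stained. Whole slides were scanned and assessed by a board-certified veterinary pathologist for necrosis, inflammation, haemorrhage and related features.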

[8] = tested on: Staphylococcus aureus; experiment: Downregulation of 50S rRNA methyltransferase protein expression in Staphylococcus aureus measured after 2 hrs by LC-MS/MS analysis; assay type: functional; method in brief: as §3
[9] = tested on: Staphylococcus aureus; experiment: Downregulation of GloB protein expression in Staphylococcus aureus assessed as log2 of fold change in protein level measured after 2 hrs by LC-MS/MS analysis relative to control; assay type: functional; method in brief: as §3
[10] = Toxicity in Balb/c mouse infected with methicillin-resistant Staphylococcus aureus USA300 assessed as chronic inflammatory response administered topically twice daily 2 days post infection and measured after 5 days post compound treatment by H and E staining based histopathological analysis; details: in vivo, topical_or_ocular, 120 h, time 5 day; method in brief: as §4
[11] = tested on: Staphylococcus aureus; experiment: Antibacterial activity against vancomycin-resistant Staphylococcus aureus 10 assessed as inhibition of bacterial growth incubated for 18 to 20 hrs by broth microdilution method; assay type: functional; details: time 18-20 hrs; method in brief: as §1
[12] = tested on: Staphylococcus aureus; experiment: Antibacterial activity against methicillin-resistant Staphylococcus aureus NRS 386 assessed as inhibition of bacterial growth incubated for 18 to 20 hrs by broth microdilution method; assay type: functional; details: time 18-20 hrs; method in brief: as §1
[13] = tested on: Staphylococcus aureus; experiment: Downregulation of signal peptidase II protein expression in Staphylococcus aureus measured after 2 hrs by LC-MS/MS analysis; assay type: functional; method in brief: as §2
[14] = tested on: Staphylococcus aureus; experiment: Upregulation of L-serine dehydratase, iron-sulfurdependent subunit alpha expression in Staphylococcus aureus measured after 2 hrs by LC-MS/MS analysis; assay type: functional; method in brief: as §2
[15] = tested on: Staphylococcus aureus; experiment: Downregulation of peptide ABC transporter permease protein expression in Staphylococcus aureus measured after 2 hrs by LC-MS/MS analysis; assay type: functional; method in brief: as §2
[16] = tested on: Staphylococcus aureus; experiment: Antibacterial activity against methicillin-resistant Staphylococcus aureus NRS119 assessed as inhibition of bacterial growth incubated for 18 to 20 hrs by broth microdilution method; assay type: functional; details: time 18-20 hrs; method in brief: as §1
[17] = tested on: Staphylococcus aureus; experiment: Downregulation of multifunctional 2,3-cyclic-nucleotide 2-phosphodiesterase/5-nucleotidase/3-nucleotidase protein expression in Staphylococcus aureus measured after 2 hrs by LC-MS/MS analysis; assay type: functional; method in brief: as §2
[18] = tested on: Staphylococcus aureus; experiment: Upregulation of DUF4930 domain-containing protein expression in Staphylococcus aureus measured after 2 hrs by LC-MS/MS analysis; assay type: functional; method in brief: as §2
[19] = tested on: Staphylococcus aureus; experiment: Downregulation of MAP domain-containing protein expression in Staphylococcus aureus measured after 2 hrs by LC-MS/MS analysis; assay type: functional; method in brief: as §3
[20] = tested on: Staphylococcus aureus; experiment: Downregulation of aureolysin protein expression in Staphylococcus aureus measured after 2 hrs by LC-MS/MS analysis; assay type: functional; method in brief: as §3
[21] = tested on: Mus musculus; experiment: Acceleration of wound healing in methicillin-resistant Staphylococcus aureus USA300 infected Balb/c mouse model assessed as reduction in MCP-1 protein level in skin wounds administered topically twice daily 2 days post infection and measured after 5 days post compound treatment; assay type: functional, organism-based; details: time 5.0 day
Method in brief: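 Mice had two 6-mm dorsal excisional wounds, each infected with 20 μL of 4.2×10^9 CFU/mL MRSA USA300 and covered with Tegaderm. Treatment began 2 days after infection (n=5 per group): 2% compound in petroleum jelly applied topically twice daily for 5 days. Right-wound homogenates in PBS were centrifuged, supernatants pooled per group, and protein normalised by BCA. Cytokines were measured by mouse cytokine array (pg/mL).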

[22] = tested on: Staphylococcus aureus; experiment: Downregulation of SdrD protein expression in Staphylococcus aureus assessed as log2 of fold change in protein level measured after 2 hrs by LC-MS/MS analysis relative to control; assay type: functional; method in brief: as §3
[23] = tested on: Staphylococcus aureus; experiment: Antibacterial activity against methicillin-resistant Staphylococcus aureus NRS 385 assessed as inhibition of bacterial growth incubated for 18 to 20 hrs by broth microdilution method; assay type: functional; details: time 18-20 hrs; method in brief: as §1
[24] = tested on: Staphylococcus aureus; experiment: Downregulation of PyrF protein expression in Staphylococcus aureus assessed as log2 of fold change in protein level measured after 2 hrs by LC-MS/MS analysis relative to control; assay type: functional; method in brief: as §3
[25] = tested on: Staphylococcus aureus; experiment: Downregulation of protein EssC expression in Staphylococcus aureus measured after 2 hrs by LC-MS/MS analysis; assay type: functional; method in brief: as §2
[26] = tested on: Staphylococcus aureus; experiment: Antibacterial activity against Staphylococcus aureus MRSA ATCC 33592 assessed as inhibition of bacterial growth incubated for 18 to 20 hrs by broth microdilution method; assay type: functional; details: time 18-20 hrs
Method in brief: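 Broth microdilution per CLSI. Inoculum at 0.5 McFarland, diluted in cation-adjusted Mueller Hinton broth to about 5 × 10^5 CFU/mL. Serial compound dilutions incubated aerobically at 37° C for 18–20 hours. MIC taken as the lowest concentration completely inhibiting visible growth.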

[27] = tested on: Staphylococcus aureus; experiment: Downregulation of Als protein expression in Staphylococcus aureus assessed as log2 of fold change in protein level measured after 2 hrs by LC-MS/MS analysis relative to control; assay type: functional; method in brief: as §3

In the case of `CC1CC(C)CN(S(=O)(=O)c2ccc(C(=O)Nc3nnc(-c4ccc(C(F)(F)F)cc4)o3)cc2)C1` (configuration not stated), the MIC [1] is reported as 0.06 µg/mL (≈ 0.118 µM), the MIC [2] is reported as 0.25 µg/mL (≈ 0.492 µM) and the Activity [3] is reported as “Active”. The log2FC [4] was -2, the Activity [5] was “Active” and the Activity [6] was “Active”. For the same molecule, the Activity [7] was “Toxic”, the Activity [8] was “Active” and the log2FC [9] was -2. The Activity [10] was “Toxic”, the MIC [11] was 0.25 µg/mL (≈ 0.492 µM) and the MIC [12] was 0.25 µg/mL (≈ 0.492 µM). For the same molecule, the Activity [13] was “Active”, the Activity [14] was “Active” and the Activity [15] was “Active”. For the same molecule, the MIC [16] was 0.25 µg/mL (≈ 0.492 µM), the Activity [17] was “Active” and the Activity [18] was “Active”. For the same molecule, the Activity [19] was “Active”, the Activity [20] was “Active” and the Activity [21] was “Active”. The log2FC [22] was -2, the MIC [23] was 0.25 µg/mL (≈ 0.492 µM) and the log2FC [24] was -2.2. The Activity [25] was “Active”, the MIC [26] was 0.25 µg/mL (≈ 0.492 µM) and the log2FC [27] was -2.7.
